Experimental data: ChEMBL document CHEMBL1828510, “Synthesis of 3-heteroarylthioquinoline derivatives and their in vitro antituberculosis and cytotoxicity studies” (Eur J Med Chem, 2011)
In brackets after ≈: the same amount, converted by molar mass.

tested on: Mycobacterium tuberculosis; test: Antimycobacterial activity against multidrug-resistant Mycobacterium tuberculosis H37Rv after 28 days by agar dilution method; type: functional; conditions: 672 h
Method in brief: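 Agar dilution on Middlebrook 7H11 agar with OADC, run in duplicate at pH 7.4. The clinical isolate was resistant to isoniazid, rifampicin, ethambutol and ciprofloxacin. Inoculum from fresh slants was set to 1 mg/mL wet weight in 0.05% Tween 80 saline, diluted 10^-2 to about 10⁷ cfu/mL, and spotted onto 10-fold serial drug dilutions. Incubated at 37 °C and read at 28 days. MIC is the lowest concentration giving complete (99%) growth inhibition.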

| SMILES | MIC |
| --- | --- |
| c1ccc(-c2nc3ccccc3c(-c3ccccc3)c2Sc2nc3ccccc3s2)cc1 | 55.9 µM (≈ 25 µg/mL) |
| c1ccc(-c2ccc(-c3nc4ccccc4c(-c4ccccc4)c3Sc3nc4ccccc4s3)cc2)cc1 | 47.2 µM (≈ 24.7 µg/mL) |
| c1ccc(-c2ccc(-c3nc4ccccc4c(-c4ccccc4)c3Sc3nnnn3-c3ccccc3)cc2)cc1 | 46.8 µM (≈ 25 µg/mL) |
| c1ccc(-c2c(Sc3nnnn3-c3ccccc3)c(-c3ccc4ccccc4c3)nc3ccccc23)cc1 | 49.2 µM (≈ 25 µg/mL) |
| Cc1ccc(-c2nc3ccccc3c(-c3ccccc3)c2Sc2nnc(C)s2)cc1 | 29.4 µM (≈ 12.5 µg/mL) |
| Clc1ccc(-c2nc3ccccc3c(-c3ccccc3)c2Sc2nnnn2-c2ccccc2)cc1 | 50.8 µM (≈ 25 µg/mL) |
| NNC(=O)c1ccncc1 [ISONIAZID] | 0.4 µM (≈ 0.0549 µg/mL) |
| Brc1ccc(-c2nc3ccccc3c(-c3ccccc3)c2Sc2nnnn2-c2ccccc2)cc1 | 23.3 µM (≈ 12.5 µg/mL) |
| Cc1ccc(-c2nc3ccccc3c(-c3ccccc3)c2Sc2nnnn2-c2ccccc2)cc1 | 53 µM (≈ 25 µg/mL) |
| Cc1nnc(Sc2c(-c3ccc(Cl)cc3)nc3ccccc3c2-c2ccccc2)s1 | 3.5 µM (≈ 1.56 µg/mL) |
| Brc1ccc(-c2nc3ccccc3c(-c3ccccc3)c2Sc2nc3ccccc3s2)cc1 | 5.9 µM (≈ 3.1 µg/mL) |
| c1ccc(-c2c(Sc3nc4ccccc4s3)c(-c3ccc4ccccc4c3)nc3ccccc23)cc1 | 50.3 µM (≈ 25 µg/mL) |
| Cc1nnc(Sc2c(-c3ccccc3)nc3ccccc3c2-c2ccccc2)s1 | 30.4 µM (≈ 12.5 µg/mL) |
| Cc1nnc(Sc2c(-c3ccc(Br)cc3)nc3ccccc3c2-c2ccccc2)s1 | 3.2 µM (≈ 1.57 µg/mL) |
| CC[C@@H](CO)NCCN[C@@H](CC)CO [ETHAMBUTOL] | 7.6 µM (≈ 1.55 µg/mL) |
| COc1ccc(-c2nc3ccccc3c(-c3ccccc3)c2Sc2nnnn2-c2ccccc2)cc1 | 51.2 µM (≈ 25 µg/mL) |
| c1ccc(-c2nc3ccccc3c(-c3ccccc3)c2Sc2nnnn2-c2ccccc2)cc1 | 54.6 µM (≈ 25 µg/mL) |
| Cc1nnc(Sc2c(-c3ccc(-c4ccccc4)cc3)nc3ccccc3c2-c2ccccc2)s1 | 6.4 µM (≈ 3.12 µg/mL) |
| Cc1ccc(-c2nc3ccccc3c(-c3ccccc3)c2Sc2nc3ccccc3s2)cc1 | 54.3 µM (≈ 25 µg/mL) |
| CO[C@H]1/C=C/O[C@@]2(C)Oc3c(C)c(O)c4c(O)c(c(/C=N/N5CCN(C)CC5)c(O)c4c3C2=O)NC(=O)/C(C)=C\C=C\[C@H](C)[C@H](O)[C@@H](C)[C@@H](O)[C@@H](C)[C@H](OC(C)=O)[C@@H]1C [RIFAMPIN] | 0.1 µM (≈ 0.0823 µg/mL) |
| COc1ccc(-c2nc3ccccc3c(-c3ccccc3)c2Sc2nc3ccccc3s2)cc1 | > 52.4 µM |
| Cc1nnc(Sc2c(-c3ccc4ccccc4c3)nc3ccccc3c2-c2ccccc2)s1 | 13.5 µM (≈ 6.23 µg/mL) |
| Clc1ccc(-c2nc3ccccc3c(-c3ccccc3)c2Sc2nc3ccccc3s2)cc1 | 12.9 µM (≈ 6.21 µg/mL) |
| COc1ccc(-c2nc3ccccc3c(-c3ccccc3)c2Sc2nnc(C)s2)cc1 | 28.3 µM (≈ 12.5 µg/mL) |
